# Compound activity deposited in PubChem BioAssay by several laboratories.
# STAT1 activator: STAT1 signaling activators, primary screen, cell-based, HTS, luciferase reporter. AID 932, 2007. activation (% of control), % at 5.5 µM. 200,000 tested, 2.6% active. NIH 3T3 STAT1-luciferase reporter, IFN-gamma, luminescence; 100% = IFN-gamma alone, no compound;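 active means activation above the screen-wide mean activation plus 3 SD, cut at about 130% in these data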;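 further: raw ratio to IFN-gamma control signal so 100% means no change and 0% no light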
# FLuc inhib CS: firefly luciferase enzyme inhibitors, primary screen, artefact control for luciferase-based inhibitor screens, biochemical, luminescence, ATPLite; Luciferin 4-monooxygenase (Photinus pyralis), P08659; 10 min; inhibition, % at 10 µM; 200,000 tested, 1.5% active;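 active means inhibition above about 50% when tested at 10 µM, limit read from the data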
# Target sequence (P08659 whole entry, looked up): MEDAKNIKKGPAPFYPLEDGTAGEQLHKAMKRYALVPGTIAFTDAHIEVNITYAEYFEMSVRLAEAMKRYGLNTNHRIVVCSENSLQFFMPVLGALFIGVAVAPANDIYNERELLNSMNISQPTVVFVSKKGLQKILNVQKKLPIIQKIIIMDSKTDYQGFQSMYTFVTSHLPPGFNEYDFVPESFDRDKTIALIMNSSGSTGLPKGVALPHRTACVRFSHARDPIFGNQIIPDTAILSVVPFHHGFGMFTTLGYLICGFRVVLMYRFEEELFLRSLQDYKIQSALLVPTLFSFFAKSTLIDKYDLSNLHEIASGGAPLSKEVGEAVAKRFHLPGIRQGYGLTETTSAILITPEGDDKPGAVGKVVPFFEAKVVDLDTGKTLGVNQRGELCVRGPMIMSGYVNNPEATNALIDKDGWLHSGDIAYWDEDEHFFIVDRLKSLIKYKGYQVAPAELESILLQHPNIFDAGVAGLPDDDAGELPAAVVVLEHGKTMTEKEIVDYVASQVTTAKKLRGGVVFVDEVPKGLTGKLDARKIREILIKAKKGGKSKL
# APP 5'UTR act: activators of APP 5'UTR luciferase reporter, primary screen, SH-SY5Y cells; SH-SY5Y APP 5'UTR luciferase reporter, luminescence; zero percent = DMSO vehicle wells; AID 1276, 2008; activation, % at 2 µM; 190,000 tested, 1% active;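 active means activation above a set limit, based on mean plus 3 SD of controls, cut at about 140% in these data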
# NF-kB neuron act: activators of NF-kB expression in neurons, primary screen, cell-based, HTS. human neuronal cells, NF-kB reporter expression; active compounds read high. fold change at 12.5 µM. 190,000 tested, 1.6% active. AID 1239, 2008; in the data active means fold change above about 3.3
# FLuc stim CS: FLuc activators, initial screening, artefact control for FLuc-dependent activation tests, biochemical, ATPlite luminescence; 200,000 tested, under 10 active; activation factor at 10 µM; ATPlite luciferase biochemical, 10 min; 0 = ATP-free wells, 1 = DMSO control; AID 1027, 2008;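 active means luciferase activation factor, scaled between plate controls, of at least 2 with compound at 10 µM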
#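 Assay system: Luciferase/luciferin detection reagent, cell-free biochemical luciferase assay / Read-out: luciferase activation / Benchmarks: No-ATP low control, compound-free enzyme-plus-ATP high control / Medium: PBS buffer for ATP / Detection: luminescence measurement of luciferase light output / Schedule: 10 min at ambient temperature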
# An asterisk follows results filed as active. In the library only some 4.3% were active in any assay of this set; here they are far more common.
SMILES,STAT1 activator,FLuc inhib CS,APP 5'UTR act,NF-kB neuron act,FLuc stim CS
CCOC(=O)C(C)Sc1nnc(NC(=O)c2ccc3c(c2)OCO3)s1 (stereo not drawn),97,12,3,1,0.9
Cc1ccc(Nc2nnc(SC(C)C(=O)Nc3c(C)n(C)n(-c4ccccc4)c3=O)s2)cc1 (stereo not drawn),94,24,6,0.95,0.8
CCn1ccc(C(=O)NC2=NCCS2)n1,99,0,7,1.2,1
CN(C)c1ccc(C(=S)Nc2ccccc2)cc1,139*,56*,132,2.9,0.4
Cc1ccc(NC(=O)c2ccc(NCc3ccc(F)cc3)nc2)cc1,105,-8,-8,1.2,1.1
O=C(OCc1ccc(F)cc1)c1ccc2ccccc2n1,115,24,8,1.6,0.8
CCC(=O)Nc1ccc(NC(=O)c2ccccc2)nc1,119,62*,116,2.6,0.4
CNc1cnn(-c2ccc(C)cc2)c(=O)c1Cl,129*,24,70,2.6,0.8
COc1ccc(C(=O)C(OC(=O)c2ccccc2Cl)c2ccccc2)cc1 (stereo not drawn),140*,-6,26,1.5,1.1
Cc1cc(C)nc(NS(=O)(=O)c2ccc(NC(=O)CN3C(=O)C4CC=CCC4C3=O)cc2)n1 (stereo not drawn),108,-6,-4,1.1,1.1
COc1ccc(/C=C/c2nc(-c3ccccc3O)n[nH]2)cc1,89,36,170*,7.6*,0.6
CC(C)Oc1cccc(-c2cc(C(=O)N3CCN(c4ncccn4)CC3)c3ccccc3n2)c1,116,39,36,0.66,0.6
COc1ccccc1-c1cc(C(=O)Nc2cccnc2)no1,131*,62*,-96,2.8,0.4
Nc1cc(-c2ccc(Br)cc2)nc2cc(-c3ccccc3)nn12,116,1,-3,1.2,1
COC(=O)c1ccc(/C=C/C(=O)c2ccc(OC)c(OC)c2)cc1,103,-2,8,0.86,1
CCc1ccc(-c2ccc(SCc3ccccn3)nn2)cc1,140*,32,45,2,0.7
CNc1nc(C)c(C(=O)OCc2ccccc2)s1,116,7,28,5*,0.9
COc1ccc(NC(=O)c2oc3ccccc3c2NC(=O)c2ccc3c(c2)OCO3)cc1,97,15,-6,0.48,0.9
CCC(=O)Nc1cccc(-c2nnc(SCC(=O)c3ccccc3)n2C)c1,148*,27,100,2.8,0.7
CCOC(=O)C1CCN(Cc2ccc(O)c3ncccc23)CC1,96,-5,-41,10*,1.1
COc1ccc(/C(N)=N/OC(=O)c2ccc3c(c2)OCO3)cc1OC,116,62*,44,2.1,0.4
O=S(=O)(Cc1cc(-c2ccc(Cl)cc2)no1)c1ccccc1,135*,2,44,2.1,1
COCCCN=C1NN=C(c2cc(C)n(-c3ccccc3F)c2C)CS1,58,84*,187*,1.8,0.2
Cc1ccc(-c2csc(NC(=O)/C=C/c3cccs3)n2)cc1C,94,0,1,0.81,1
CC1CN/C(=C\C(=O)c2ccccc2)C(=O)N1 (stereo not drawn),138*,20,52,2.9,0.8
SMILES,STAT1 activator,FLuc inhib CS,APP 5'UTR act,NF-kB neuron act,FLuc stim CS
COC(=O)Cc1ccc(NC(=S)N2CCCC(CO)C2)cc1 (stereo not drawn),97,93*,38,1.4,0.1
COc1ccc(CCNC(=O)c2cc3c(C)nccc3[nH]c2=O)cc1OC,110,-4,8,0.33,1
Cc1ccnc(NS(=O)(=O)c2ccc(NC(=O)c3ccc(S(=O)(=O)N4CC(C)OC(C)C4)cc3)cc2)n1 (stereo not drawn),102,2,-2,1.1,1
Clc1ccc(SCCCCN2CCNCC2)cc1,105,0,5,1.1,1
N#Cc1c(NC(=O)CSc2nnc(-c3ccccc3)o2)sc2c1CCCC2,122,-10,2,1.2,1.1
Nc1ccc2oc(-c3cccc4ccccc34)nc2c1,112,3,-49,0.59,1
CC1(C)Oc2ccc(NC(=O)c3ccco3)cc2O1,129*,63*,116,3,0.4
CCOC(=O)CC(NC(=O)C1c2ccccc2Oc2ccccc21)c1ccccc1Cl (stereo not drawn),97,-6,-1,1.1,1.1
CS(=O)(=O)c1ccc2nc(NC(=O)C3CCCO3)sc2c1 (stereo not drawn),124,-2,32,0.98,1
